In brackets after ≈: the same amount, converted by molar mass.
Key:
[1] = test system: Staphylococcus aureus; experiment: Antibacterial activity against methicillin-resistant Staphylococcus aureus BAA-44 assessed as bacterial growth inhibition incubated for 16 hrs by broth microdilution susceptibility test; type: functional
How it was run: (§1)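 CLSI broth microdilution with 11 twofold dilutions (0.05–50 μM). Medium was LB for the staphylococci and BHI for VRE 700221. About 10^5 cells per well from a log-phase culture. […] DMSO vehicle up to 0.5% v/v. At least three independent experiments.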

[2] = test system: Staphylococcus epidermidis; experiment: Antibacterial activity against methicillin-resistant Staphylococcus epidermidis ATCC 35984 assessed as bacterial growth inhibition incubated for 16 hrs by broth microdilution susceptibility test; type: functional
How it was run: (§2)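 CLSI broth microdilution with 11 twofold dilutions (0.05–50 μM). About 10^5 cells per well from a log-phase culture. DMSO vehicle up to 0.5% v/v. At least three independent experiments.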

[3] = test system: Enterococcus faecalis; experiment: Antibacterial activity against Enterococcus faecalis OG1RF ATCC 47077 assessed as bacterial growth inhibition incubated for 16 hrs by broth microdilution susceptibility test; type: functional
[4] = test system: Mycobacterium tuberculosis; experiment: Antibacterial activity against Mycobacterium tuberculosis H37Ra ATCC 25177 assessed as bacterial growth inhibition incubated for 7 days by absorbance based analysis; type: functional; details: H37Ra ATCC 25177, 168 h, time 7 day
How it was run: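 H37Ra grown 2 weeks in Middlebrook 7H9, then diluted to OD600 0.01. Compounds added in twofold dilutions, final 0.024–50 μM, with 0.5% DMSO and streptomycin as positive control. Incubated 7 days at 37 °C. MIC is the lowest concentration with no growth, with OD600 recorded. At least three independent experiments.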

[5] = test system: Mycobacterium tuberculosis; experiment: Antibacterial activity against Mycobacterium tuberculosis CDC1551 assessed as bacterial growth inhibition incubated for 5 days by luminescence based analysis; type: functional; details: CDC1551, 120 h, time 5 day
How it was run: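 Bioluminescent Mtb-lux CDC1551 reporter grown in Middlebrook 7H9 with 0.05% Tween 80, 10% OADC and kanamycin to OD600 0.4–0.8, then diluted to OD600 0.02. Added to twofold drug dilutions (0.003–200 μM). Incubated 5 days at 37 °C, 5% CO2. Luminescence read against 1% DMSO and 10 μM rifampicin controls to give % growth inhibition. MIC taken from a modified Gompertz fit.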

[6] = test system: HeLa; experiment: Cytotoxicity against human HeLa cells assessed as reduction in cell viability incubated for 24 hrs by LDH release assay; type: toxicity, cell-based
How it was run: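 HeLa cells in DMEM with 10% FBS, treated at 70–80% confluence with 25, 50 and 100 μM for 24 h. LDH in supernatant measured by 30 min reaction at room temperature, then stop solution and absorbance at 490 nm. Controls: 2% Triton X-100 (maximum), medium only, DMSO vehicle. Three independent experiments.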

[7] = test system: J774; experiment: Cytotoxicity against mouse J774 cells assessed as reduction in cell viability […] by Alamar blue assay; type: toxicity, cell-based
[8] = test system: HepG2; experiment: Cytotoxicity against human HepG2 cells assessed as reduction in cell viability […] by Alamar blue assay; type: toxicity, cell-based
[9] = test system: Staphylococcus aureus; experiment: Bactericidal activity against methicillin-resistant Staphylococcus aureus BAA-1707 planktonic cells assessed as planktonic eradication incubated for 24 hrs followed by incubation for overnight in fresh medium by Calgary biofilm device assay; type: functional
How it was run: (§3)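 Calgary biofilm device. Biofilms grown 24 h at 37 °C in TSB with 0.5% glucose, then challenged 24 h with twofold compound dilutions. 20 μL of challenge medium transferred into fresh TSB with 0.5% glucose and incubated overnight at 37 °C. MBC is the concentration with no visible turbidity. At least three independent experiments.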

[10] = test system: Staphylococcus aureus; experiment: Antibiofilm activity against methicillin-resistant Staphylococcus aureus BAA-1707 biofilms assessed as biofilm eradication incubated for 24 hrs followed by incubation for 24 hrs in fresh medium by Calgary biofilm device assay; type: functional
How it was run: (§4)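 Calgary biofilm device. Mid-log culture diluted 1000-fold in TSB with 0.5% glucose; biofilms grown on pegs 24 h at 37 °C. Pegs washed and challenged with twofold compound dilutions for 24 h at 37 °C, then moved to fresh medium for 24 h. MBEC is the lowest concentration leaving wells non-turbid. At least three independent experiments.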

[11] = test system: Erythrocyte; experiment: Hemolytic activity against human RBC at 200 uM measured after 1 hr; type: toxicity, cell-based
How it was run: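 2% hRBCs exposed to compound at 200 μM final, added from DMSO stock, for 1 h at 37 °C. Supernatant OD read at 405 nm. Hemolysis normalized between DMSO (0%) and Triton X (100%); three independent experiments.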

[12] = test system: Enterococcus faecium; experiment: Bactericidal activity against methicillin-resistant vancomycin-resistant Enterococcus faecium ATCC 700221 planktonic cells assessed as planktonic eradication incubated for 24 hrs followed by incubation for overnight in fresh medium by Calgary biofilm device assay; type: functional; how it was run: as §3
[13] = test system: Enterococcus faecium; experiment: Antibiofilm activity against methicillin-resistant vancomycin-resistant Enterococcus faecium ATCC 700221 biofilms assessed as biofilm eradication incubated for 24 hrs followed by incubation for 24 hrs in fresh medium by Calgary biofilm device assay; type: functional; how it was run: as §4
[14] = test system: Staphylococcus aureus; experiment: Antibacterial activity against methicillin-resistant Staphylococcus aureus BAA-1707 assessed as bacterial growth inhibition incubated for 16 hrs by broth microdilution susceptibility test; type: functional; how it was run: as §2
[15] = test system: Enterococcus faecium; experiment: Antibacterial activity against vancomycin-resistant Enterococcus faecium ATCC 700221 assessed as bacterial growth inhibition incubated for 16 hrs by broth microdilution susceptibility test; type: functional; how it was run: as §1
[16] = test system: Enterococcus faecalis; experiment: Bactericidal activity against […] Enterococcus faecalis OG1RF ATCC 47077 planktonic cells assessed as planktonic eradication incubated for 24 hrs followed by incubation for overnight in fresh medium by Calgary biofilm device assay; type: functional
How it was run: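 Calgary biofilm device in BHI. Biofilms grown 24 h at 37 °C and challenged 24 h with twofold compound dilutions. Challenge medium subcultured 1:10 into fresh BHI overnight at 37 °C. MBC is the concentration with no turbidity. At least three independent experiments.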

[17] = test system: Enterococcus faecalis; experiment: Antibiofilm activity against Enterococcus faecalis OG1RF ATCC 47077 biofilms assessed as biofilm eradication incubated for 24 hrs followed by incubation for 24 hrs in fresh medium by Calgary biofilm device assay; type: functional
How it was run: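 Calgary biofilm device. Biofilms grown 24 h at 37 °C in BHI from mid-log culture diluted 1000-fold. Pegs washed and then challenged 24 h with twofold serial dilutions. Pegs moved to fresh BHI for 24 h recovery. MBEC = lowest concentration leaving no turbidity; at least three independent experiments.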

[18] = test system: Staphylococcus epidermidis; experiment: Bactericidal activity against methicillin-resistant Staphylococcus epidermidis ATCC 35984 planktonic cells assessed as planktonic eradication incubated for 24 hrs followed by incubation for overnight in fresh medium by Calgary biofilm device assay; type: functional; how it was run: as §3
[19] = test system: Staphylococcus epidermidis; experiment: Antibiofilm activity against methicillin-resistant Staphylococcus epidermidis ATCC 35984 biofilms assessed as biofilm eradication incubated for 24 hrs followed by incubation for 24 hrs in fresh medium by Calgary biofilm device assay; type: functional; how it was run: as §4

SMILES | MIC [1] | MIC [2] | MIC [3] | MBC [9] | MBEC [10] | Activity [11] | MBC [12] | MIC [14] | MIC [15] | other results
Cc1c(Br)ccc2nc3c(O)cc(Cl)cc3nc12 | 0.3 µM (≈ 0.0971 µg/mL) | 0.78 µM (≈ 0.252 µg/mL) | 2.35 µM (≈ 0.76 µg/mL) | 18.8 µM (≈ 6.08 µg/mL) | […] | <= 1% | – | – | – | MIC [4]: 6.25 µM (≈ 2.02 µg/mL); MIC [5]: 3.27 µM (≈ 1.06 µg/mL); IC50 [6]: > 100 µM; IC50 [7]: > 200 µM; IC50 [8]: > 200 µM
CCCCCCCCCC(=O)N[C@@H](Cc1c[nH]c2ccccc12)C(=O)N[C@H](CC(N)=O)C(=O)N[C@@H](CC(=O)O)C(=O)N[C@@H]1C(=O)NCC(=O)N[C@@H](CCCN)C(=O)N[C@@H](CC(=O)O)C(=O)N[C@H](C)C(=O)N[C@@H](CC(=O)O)C(=O)NCC(=O)N[C@H](CO)C(=O)N[C@@H]([C@H](C)CC(=O)O)C(=O)N[C@@H](CC(=O)c2ccccc2N)C(=O)O[C@@H]1C | – | – | – | – | >2000 µM | – | 375 µM (≈ 608 µg/mL) | – | – | MBEC [13]: 93.8 µM
Oc1cc(Cl)cc2nc3ccc(Br)cc3nc12 | – | > 50 µM | – | – | – | – | – | 9.38 µM (≈ 2.9 µg/mL) | > 50 µM | –
Oc1cc(Cl)cc2nc3ccc(I)cc3nc12 | 1.56 µM (≈ 0.556 µg/mL) | – | – | 37.5 µM (≈ 13.4 µg/mL) | 37.5 µM | 1.9% | – | 0.78 µM (≈ 0.278 µg/mL) | 3.13 µM (≈ 1.12 µg/mL) | IC50 [6]: 100 µM
Cc1c(Br)ccc2nc3c(O)c(Br)c(Cl)c(Br)c3nc12 | – | 0.1 µM (≈ 0.0481 µg/mL) | 0.05 µM (≈ 0.0241 µg/mL) | 75 µM (≈ 36.1 µg/mL) | 75 µM | 27% | 2.35 µM (≈ 1.13 µg/mL) | 0.59 µM (≈ 0.284 µg/mL) | ≤ 0.05 µM | MIC [5]: 0.88 µM (≈ 0.424 µg/mL); IC50 [7]: > 200 µM; IC50 [8]: > 200 µM; MBEC [13]: 0.2 µM; MBC [16]: 1.56 µM (≈ 0.751 µg/mL); MBEC [17]: 0.78 µM
Oc1cc(Cl)cc2nc3c(Oc4ccccc4)cccc3nc12 | 3.13 µM (≈ 1.01 µg/mL) | 3.13 µM (≈ 1.01 µg/mL) | – | – | – | – | – | 3.13 µM (≈ 1.01 µg/mL) | – | –
Cc1ccc2nc3c(O)cc(Cl)cc3nc2c1C | 2.35 µM (≈ 0.608 µg/mL) | 2.35 µM (≈ 0.608 µg/mL) | 12.5 µM (≈ 3.23 µg/mL) | – | – | – | – | 2.35 µM (≈ 0.608 µg/mL) | 3.13 µM (≈ 0.81 µg/mL) | –
O=C(O)CN(CCN(CC(=O)O)CC(=O)O)CC(=O)O [EDETIC ACID] | 125 µM (≈ 36.5 µg/mL) | – | 500 µM (≈ 146 µg/mL) | – | >2000 µM | <= 1% | – | – | – | MBC [16]: > 2000 µM; MBEC [17]: >2000 µM
Oc1c(Br)c(Cl)c(Br)c2nc3ccc(Br)cc3nc12 | 1.56 µM (≈ 0.729 µg/mL) | 0.1 µM (≈ 0.0467 µg/mL) | 0.78 µM (≈ 0.365 µg/mL) | 12.5 µM (≈ 5.84 µg/mL) | 12.5 µM | 5.1% | 4.69 µM (≈ 2.19 µg/mL) | – | 0.3 µM (≈ 0.14 µg/mL) | MBC [18]: 6.25 µM (≈ 2.92 µg/mL); MBEC [19]: 6.25 µM
Cc1cccc2nc3c(O)cc(Cl)cc3nc12 | – | […] | – | – | – | – | – | – | 3.13 µM (≈ 0.766 µg/mL) | –
Oc1c(Br)c(Cl)c(Br)c2nc3ccc(F)cc3nc12 | 0.2 µM (≈ 0.0813 µg/mL) | – | – | 12.5 µM (≈ 5.08 µg/mL) | – | <= 1% | 3.13 µM (≈ 1.27 µg/mL) | 0.15 µM (≈ 0.061 µg/mL) | 0.78 µM (≈ 0.317 µg/mL) | MIC [5]: 1.71 µM (≈ 0.695 µg/mL); IC50 [6]: > 25 µM; IC50 [7]: > 200 µM; IC50 [8]: > 200 µM; MBC [18]: 12.5 µM (≈ 5.08 µg/mL); MBEC [19]: 12.5 µM
